This note sets out measurements from ChEMBL document CHEMBL1154198, “Chemical genetics of Plasmodium falciparum” (Nature, 2010).

Structures are written as SMILES.

The subject of series [1] is Plasmodium falciparum. Nature of the series: ST_JUDE: Cytotoxicity against Plasmodium falciparum D10 transfected with yeast DHOD. The format is functional, organism-based.
Series [2] in a line: ST_JUDE: Cytotoxicity using luciferase to measure ATP as an indicator of the viability of human foreskin fibroblast cells (BJ). The series is classed as toxicity, cell-based.
Series [3] concerns Plasmodium falciparum. Kind of series: ST_JUDE: Cytotoxicity against Plasmodium falciparum W2. The series is classed as functional, organism-based.
Series [4] relates to Plasmodium falciparum. Nature of the series: ST_JUDE: Plasmodium falciparum 3D7 EC50 (uM) as measured by SYBR green dye. The format is functional, organism-based.
For series [5], the system named is Plasmodium falciparum. Kind of series: ST_JUDE: Cytotoxicity against Plasmodium falciparum Dd2. The format is functional, organism-based.
The nature of series [6]: ST_JUDE: Cytotoxicity using luciferase to measure ATP as an indicator of the viability of human epithelial hepatocellular carcinoma cells (HepG2). The format is toxicity, cell-based.
Series [7] deals with Plasmodium falciparum. Nature of the series: ST_JUDE: Cytotoxicity against Plasmodium falciparum SB-A6. The format is functional, organism-based.
The test system of series [8] is Plasmodium falciparum. Nature of the series: ST_JUDE: Cytotoxicity against Plasmodium falciparum K1. The format is functional, organism-based. In short, it runs like this:
(§1)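 Asexual P. falciparum grown in human erythrocytes, exposed to compounds for 72 h, and growth read as the DNA quantity in treated versus control cultures. Dose-response run at 12 concentrations from 10 μM to 5 nM.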

The nature of series [9]: ST_JUDE: Cytotoxicity using luciferase to measure ATP as an indicator of the viability of human Burkitt''s lymphoma lymphoblast cells (Raji). The series is classed as toxicity, cell-based.
For another series, the system named is Toxoplasma gondii. Kind of series: ST_JUDE: Growth inhibition of to Toxoplasma gondii, in human U-2OS cells, as measured by luciferase. The format is functional, organism-based. As to conditions: RH, U2OS. In short, it runs like this:
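T. gondii parasites engineered to express luciferase; drug sensitivity read by luminescence.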

A further series has as its system Leishmania major. Kind of series: ST_JUDE: Cytotoxicity using Alamar Blue to measure viability of Leishmania major. The format is functional, organism-based. In short, it runs like this: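 L. major promastigotes; drug susceptibility read with Alamar Blue.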
(In general: Resazurin is reduced to fluorescent resorufin, in cell work by metabolically active cells.)

Series [10] is described as follows: ST_JUDE: Cytotoxicity using luciferase to measure ATP as an indicator of the viability of human epithelial embryonic kidney cells (HEK293). The series is classed as toxicity, cell-based.
Series [11] deals with Plasmodium falciparum. Kind of series: ST_JUDE: Plasmodium falciparum K1 EC50 (uM) as measured by SYBR green dye. The format is functional, organism-based.
A further series has as its system Trypanosoma brucei. Nature of the series: ST_JUDE: Cytotoxicity using luciferase to measure ATP as an indicator of the viability of Trypanosoma brucei. The series is classed as functional, organism-based.
The subject of series [12] is Plasmodium falciparum. Nature of the series: ST_JUDE: Cytotoxicity against Plasmodium falciparum 3D7. The format is functional, organism-based. An outline of the steps: as §1
Series [13] concerns Plasmodium falciparum. Nature of the series: ST_JUDE: Cytotoxicity against Plasmodium falciparum V1/S. The format is functional, organism-based.

On to `Cc1ccc(N2C(N)=NC(N)=NC2(C)C)cc1`, for which the EC50 is 0.785 µM in the series on Plasmodium falciparum [1]; above 34.9 µM in series [2]; 0.729 µM with Plasmodium falciparum [3]; 0.0333 µM in the series with Plasmodium falciparum [4]; 2.03 µM with Plasmodium falciparum [5]; above 34.9 µM in [6]. Moreover, the half-maximal effective concentration (EC50) in the series on Plasmodium falciparum [7] was 0.0151 µM; with Plasmodium falciparum [8], 0.676 µM; in series [9], above 34.9 µM; in the series on Toxoplasma gondii, 5.71 µM; in the series on Leishmania major, above 15 µM; in series [10] it was above 34.9 µM. Besides, the EC50 was 0.989 µM in the series on Plasmodium falciparum [11], above 33.5 µM in the series with Trypanosoma brucei, 0.0214 µM in the series with Plasmodium falciparum [12] and above 8.97 µM with Plasmodium falciparum [13].
With `Cc1ccc(C)c(N2CCN(Cc3cc(Br)ccc3O)CC2)c1`, the EC50 with Plasmodium falciparum [1] was 0.579 µM; in series [2], above 35.6 µM; in the series with Plasmodium falciparum [3], 0.571 µM; in the series with Plasmodium falciparum [4], 0.395 µM; in the series on Plasmodium falciparum [5] it was 0.427 µM; in series [6], above 35.6 µM. In addition, the EC50 was 0.716 µM in the series on Plasmodium falciparum [7]; 0.206 µM in the series with Plasmodium falciparum [8]; above 35.6 µM in [9]; above 19.5 µM in the series on Toxoplasma gondii; above 15.3 µM with Leishmania major; above 35.6 µM in [10]. Moreover, the EC50 in the series with Plasmodium falciparum [11] came out at 0.178 µM; in the series with Trypanosoma brucei it was 28.3 µM; with Plasmodium falciparum [12], 0.531 µM; in the series on Plasmodium falciparum [13], 0.297 µM.
As for `CCCCn1c(=N)n(CC(O)c2ccc(Br)cc2)c2ccccc21` (stereo not given), the EC50 in the series with Plasmodium falciparum [1] is 5.62 µM; in series [2], above 43.4 µM; in the series on Plasmodium falciparum [3], 0.638 µM; in the series with Plasmodium falciparum [4] it was 1.04 µM; in the series with Plasmodium falciparum [5], 0.869 µM; in [6], 18.9 µM. In addition, the EC50 in the series on Plasmodium falciparum [7] is 2.62 µM; in the series with Plasmodium falciparum [8], 1.36 µM; in [9], 32.9 µM; with Toxoplasma gondii, above 23.8 µM; with Leishmania major, above 18.6 µM; in [10], above 43.4 µM. The EC50 was found to be 0.39 µM in the series on Plasmodium falciparum [11], 6.22 µM in the series on Trypanosoma brucei, 2 µM in the series on Plasmodium falciparum [12] and 1.11 µM in the series on Plasmodium falciparum [13].
As for `CCO/C(O)=C1\C(C)=NC2=C(C(=O)CC(c3ccc(OC)c(OC)c3)C2)C1c1cccc(Cl)c1` (stereo not given), the EC50 in the series on Plasmodium falciparum [1] is 0.531 µM; in series [2], above 41.9 µM; in the series with Plasmodium falciparum [3], 1.8 µM; with Plasmodium falciparum [4] it was 0.716 µM; in the series with Plasmodium falciparum [5] it was 1.48 µM; in series [6] it was above 41.9 µM. The EC50 was 0.335 µM in the series on Plasmodium falciparum [7]; 0.487 µM with Plasmodium falciparum [8]; above 41.9 µM in series [9]; above 22.9 µM in the series on Toxoplasma gondii; above 17.9 µM in the series with Leishmania major; above 41.9 µM in [10]. Besides, the EC50 in the series on Plasmodium falciparum [11] stood at 0.226 µM; in the series with Trypanosoma brucei, 16.7 µM; in the series with Plasmodium falciparum [12], 0.831 µM; with Plasmodium falciparum [13], 0.902 µM.
On to `Cc1cccc(CN2CCC(CNC(=S)Nc3ccc4nc(N5CCN(C)CC5)cc(C)c4c3)CC2)c1`, for which the EC50 with Plasmodium falciparum [1] turned out to be 1.05 µM; in series [2], 9.56 µM; in the series with Plasmodium falciparum [3] it was 2.23 µM; with Plasmodium falciparum [4], 0.395 µM; in the series on Plasmodium falciparum [5], 0.506 µM; in series [6] it was 6.04 µM. Also, the EC50 in the series with Plasmodium falciparum [7] is 0.708 µM; in the series with Plasmodium falciparum [8] it was 0.995 µM; in series [9], 22.6 µM; in the series on Toxoplasma gondii, above 23.2 µM; in the series with Leishmania major, above 18.1 µM; in series [10], 13.6 µM. The EC50 in the series on Plasmodium falciparum [11] worked out at 1.25 µM; in the series on Trypanosoma brucei, 4.8 µM; in the series with Plasmodium falciparum [12], 1.14 µM; with Plasmodium falciparum [13], 1.99 µM.
On to `CC(C)c1ccccc1Oc1c(C(F)(F)F)oc2c(CN3CCN(C)CC3)c(O)ccc2c1=O`, for which the EC50 in the series on Plasmodium falciparum [1] was 0.231 µM; in series [2], above 21 µM; in the series on Plasmodium falciparum [3] it was 0.252 µM; in the series on Plasmodium falciparum [4], 0.72 µM; in the series on Plasmodium falciparum [5], 1.81 µM; in series [6] it was above 21 µM. In addition, the EC50 in the series with Plasmodium falciparum [7] was 0.334 µM; in the series on Plasmodium falciparum [8], 0.159 µM; in series [9], above 21 µM; in the series with Toxoplasma gondii it was above 11.5 µM; with Leishmania major, 0.327 µM; in series [10], above 21 µM. The EC50 with Plasmodium falciparum [11] is 0.224 µM; in the series on Trypanosoma brucei it was above 20.1 µM; in the series with Plasmodium falciparum [12] it was 0.184 µM; in the series on Plasmodium falciparum [13] it was 0.178 µM.
With `CC(C)CN1C(=O)c2ccccc2C(C(=O)Nc2cccc(C#N)c2)C1c1cccs1` (stereo not given), the EC50 is 0.366 µM in the series with Plasmodium falciparum [1]; above 46.8 µM in series [2]; 0.196 µM in the series with Plasmodium falciparum [3]; 0.0584 µM in the series with Plasmodium falciparum [4]; 0.161 µM in the series with Plasmodium falciparum [5]; above 46.8 µM in [6]. Moreover, the EC50 in the series with Plasmodium falciparum [7] was 0.351 µM; with Plasmodium falciparum [8] it was 0.232 µM; in series [9], above 46.8 µM; in the series on Toxoplasma gondii, above 25.7 µM; in the series on Leishmania major, above 20.1 µM; in series [10] it was above 46.8 µM. The EC50 in the series on Plasmodium falciparum [11] was 0.0809 µM; in the series on Trypanosoma brucei, 3.18 µM; in the series on Plasmodium falciparum [12] it was 0.271 µM; in the series with Plasmodium falciparum [13], 0.296 µM.
For `CC(=O)c1cccc(NC(=O)C2c3ccccc3C(=O)N(CC(C)C)C2c2cccs2)c1` (stereo not given), the EC50 with Plasmodium falciparum [1] is 0.411 µM; in series [2], above 43.2 µM; in the series with Plasmodium falciparum [3] it was above 11.1 µM; in the series on Plasmodium falciparum [4], 0.196 µM; with Plasmodium falciparum [5] it was 0.392 µM; in [6] it was above 43.2 µM. Besides, the EC50 with Plasmodium falciparum [7] was 0.414 µM; with Plasmodium falciparum [8], 0.357 µM; in series [9], above 43.2 µM; in the series on Toxoplasma gondii, above 23.7 µM; with Leishmania major it was above 18.5 µM; in series [10] it was above 43.2 µM. In addition, the EC50 stood at 0.284 µM in the series with Plasmodium falciparum [11], 5.85 µM in the series with Trypanosoma brucei, 0.363 µM in the series on Plasmodium falciparum [12] and 0.371 µM in the series on Plasmodium falciparum [13].
Turning to `CCCO/C(O)=C1\C(C)=NC2=C(C(=O)CC(c3ccc(OC)c(OC)c3)C2)C1c1ccccc1C` (stereo not given), the EC50 in the series on Plasmodium falciparum [1] is 0.0685 µM; in [2], above 41.3 µM; with Plasmodium falciparum [3], 0.0213 µM; in the series with Plasmodium falciparum [4], 0.308 µM; in the series with Plasmodium falciparum [5], 0.0898 µM; in series [6], above 41.3 µM. The EC50 was 0.0565 µM in the series on Plasmodium falciparum [7]; 0.11 µM in the series with Plasmodium falciparum [8]; above 41.3 µM in [9]; above 22.6 µM in the series with Toxoplasma gondii; above 17.7 µM in the series with Leishmania major; above 41.3 µM in [10]. Besides, the EC50 with Plasmodium falciparum [11] was determined as 0.292 µM; in the series on Trypanosoma brucei, 6.57 µM; with Plasmodium falciparum [12], 0.134 µM; with Plasmodium falciparum [13], 0.0982 µM.
On to `COc1cc(C2CC(=O)NC3=C2C(=O)CC(c2ccccc2Cl)C3)cc(Br)c1O` (stereo not given), for which the concentration for a half-maximal effect (EC50) is 1.93 µM in the series on Plasmodium falciparum [1]; above 54.2 µM in [2]; 1.06 µM in the series with Plasmodium falciparum [3]; 1.28 µM in the series with Plasmodium falciparum [4]; 1.91 µM with Plasmodium falciparum [5]; above 54.2 µM in series [6]. Also, the EC50 with Plasmodium falciparum [7] was 2.45 µM; in the series with Plasmodium falciparum [8], 1.91 µM; in [9] it was above 54.2 µM; in the series on Toxoplasma gondii it was above 29.7 µM; in the series with Leishmania major, above 23.2 µM; in series [10] it was above 54.2 µM. Besides, the EC50 in the series on Plasmodium falciparum [11] was 0.945 µM; in the series on Trypanosoma brucei, 16.4 µM; with Plasmodium falciparum [12], 1.85 µM; with Plasmodium falciparum [13], 2.73 µM.

One may read the EC50 as the concentration giving half of the maximal effect.
